The values that follow come from ChEMBL document CHEMBL1151946, “Doxazosin-related alpha1-adrenoceptor antagonists with prostate antitumor activity” (J Med Chem, 2009).

For experiment [1], the target named is T1, Alpha-1A adrenergic receptor (Homo sapiens, UniProt P35348).
T1 sequence (P35348 whole entry): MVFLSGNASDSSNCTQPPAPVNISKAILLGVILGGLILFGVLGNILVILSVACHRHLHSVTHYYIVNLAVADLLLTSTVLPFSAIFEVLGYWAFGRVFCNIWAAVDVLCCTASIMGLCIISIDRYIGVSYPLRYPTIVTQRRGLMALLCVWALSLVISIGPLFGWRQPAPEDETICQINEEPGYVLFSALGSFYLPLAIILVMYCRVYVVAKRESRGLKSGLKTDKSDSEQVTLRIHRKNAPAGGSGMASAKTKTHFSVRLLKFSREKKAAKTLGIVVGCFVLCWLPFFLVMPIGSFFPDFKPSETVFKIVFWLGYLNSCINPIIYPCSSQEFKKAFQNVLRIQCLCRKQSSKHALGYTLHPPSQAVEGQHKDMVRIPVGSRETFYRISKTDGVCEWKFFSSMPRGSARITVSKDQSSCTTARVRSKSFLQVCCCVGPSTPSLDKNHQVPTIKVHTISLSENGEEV
Description: Displacement of [3H]prazosin from human alpha1A adrenoceptor expressed in CHO cells. Format: cell-based. The gist of the method: (§1)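 Radioligand competition binding used [3H]prazosin on membranes of CHO cells expressing human α1a, α1b or α1d adrenoceptor. IC50 values were converted to pKi by the Cheng-Prusoff equation. Data come from two to three experiments run in triplicate, agreeing within ±20%.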
(Displacement assays read how much labelled ligand stays bound in the presence of the test substance.)

Experiment [2] relates to PC-3. The experiment can be described thus: Cytotoxicity against human PC3 cells after 72 hrs by CellTitter-Glo luminescent cell viability assay. Format: functional, cell-based. As to conditions: PC-3, 72 h.
For experiment [3], the target named is T2, Alpha-1B adrenergic receptor (Rattus norvegicus) (UniProt P15823).
T2 sequence (whole entry): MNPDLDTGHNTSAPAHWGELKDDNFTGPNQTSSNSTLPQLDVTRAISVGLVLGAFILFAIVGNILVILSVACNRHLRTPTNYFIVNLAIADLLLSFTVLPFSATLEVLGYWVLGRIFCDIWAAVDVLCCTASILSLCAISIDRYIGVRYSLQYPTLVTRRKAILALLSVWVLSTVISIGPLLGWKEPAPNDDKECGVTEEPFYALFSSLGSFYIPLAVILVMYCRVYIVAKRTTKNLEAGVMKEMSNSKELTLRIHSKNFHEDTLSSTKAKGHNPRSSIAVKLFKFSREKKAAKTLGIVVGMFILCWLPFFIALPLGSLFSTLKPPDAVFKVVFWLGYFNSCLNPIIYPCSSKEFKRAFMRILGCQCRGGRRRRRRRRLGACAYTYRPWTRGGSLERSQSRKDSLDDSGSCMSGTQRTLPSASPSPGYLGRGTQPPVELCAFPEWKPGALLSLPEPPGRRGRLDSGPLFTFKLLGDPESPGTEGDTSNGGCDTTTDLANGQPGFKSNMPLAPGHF
The experiment can be described thus: Antagonist activity at rat Alpha-1B adrenoceptor assessed as inhibition if phenylephrine-induced contraction of spleen. Format: functional, tissue-based. The gist of the method:
(§2)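 Isolated rat tissue contraction assay. The α1A response used vas deferens with (-)-noradrenaline as agonist, α1D used thoracic aorta with (-)-noradrenaline, and α1B used spleen with (-)-phenylephrine. pA2 values are means ± SEM over three antagonist concentrations, each tested at least four times. Where the Schild slope differed from unity, pKB was calculated by van Rossum at the lowest antagonist concentration giving log(CR−1) ≥0.5.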

Experiment [4] relates to NHDF. The experiment can be described thus: Induction of apoptosis in human NHDF cells assessed as caspase 3/7 activation after 24 hrs Caspase-Glo 3/7 assay. The experiment is classed as functional, cell-based.
Experiment [5] has as its target T3, Alpha-1A adrenergic receptor (Rattus norvegicus) (UniProt P43140).
T3 sequence (whole entry): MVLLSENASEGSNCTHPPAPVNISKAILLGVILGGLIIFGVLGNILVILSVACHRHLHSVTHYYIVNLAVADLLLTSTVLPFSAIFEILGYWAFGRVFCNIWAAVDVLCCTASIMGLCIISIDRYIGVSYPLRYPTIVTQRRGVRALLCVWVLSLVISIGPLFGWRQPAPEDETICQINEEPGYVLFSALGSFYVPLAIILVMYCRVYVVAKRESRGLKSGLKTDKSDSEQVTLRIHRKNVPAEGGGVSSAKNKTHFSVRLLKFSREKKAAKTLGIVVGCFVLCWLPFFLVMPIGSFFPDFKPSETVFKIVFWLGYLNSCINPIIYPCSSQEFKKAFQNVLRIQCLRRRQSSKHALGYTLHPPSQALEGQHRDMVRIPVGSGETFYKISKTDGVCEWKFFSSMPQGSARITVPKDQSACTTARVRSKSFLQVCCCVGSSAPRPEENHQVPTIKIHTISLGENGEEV
Description: Antagonist activity at rat alpha1A adrenoceptor assessed as inhibition if norepinephrine-induced contraction of vas deference. Format: functional. An outline of the steps: as §2

Experiment [6] relates to NHDF. Description: Cytotoxicity against human NHDF cells after 72 hrs by CellTitter-Glo luminescent cell viability assay. Format: functional, cell-based.
The test system of experiment [7] is LNCaP. Description: Cytotoxicity against human LNCAP cells after 72 hrs by CellTitter-Glo luminescent cell viability assay. The experiment is classed as functional, cell-based.
Experiment [8] has as its target T4, Alpha-1D adrenergic receptor (Homo sapiens, UniProt P25100).
T4 sequence (P25100 whole entry): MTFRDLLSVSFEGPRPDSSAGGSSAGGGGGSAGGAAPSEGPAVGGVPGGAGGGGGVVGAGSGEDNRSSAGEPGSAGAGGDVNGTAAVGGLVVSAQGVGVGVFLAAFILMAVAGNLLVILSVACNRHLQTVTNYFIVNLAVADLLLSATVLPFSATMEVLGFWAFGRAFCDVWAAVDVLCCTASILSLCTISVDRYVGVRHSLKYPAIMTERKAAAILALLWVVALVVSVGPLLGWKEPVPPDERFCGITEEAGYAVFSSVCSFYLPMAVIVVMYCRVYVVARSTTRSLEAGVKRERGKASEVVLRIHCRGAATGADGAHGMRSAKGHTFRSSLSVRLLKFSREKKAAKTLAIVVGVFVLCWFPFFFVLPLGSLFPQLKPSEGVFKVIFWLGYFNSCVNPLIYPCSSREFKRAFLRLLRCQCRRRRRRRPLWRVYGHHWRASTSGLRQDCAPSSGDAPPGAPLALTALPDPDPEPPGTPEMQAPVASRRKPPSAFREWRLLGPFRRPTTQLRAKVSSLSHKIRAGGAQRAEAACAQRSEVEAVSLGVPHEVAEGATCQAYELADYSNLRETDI
The experiment can be described thus: Displacement of [3H]prazosin from human Alpha-1D adrenoceptor expressed in CHO cells. Format: cell-based. An outline of the steps:
as §1

What is called Ki is a measure of affinity in units of concentration, obtained from inhibition or displacement. As usually defined, the IC50 is the concentration that inhibits the measured activity by half. Lower therefore signals greater potency in that assay. As a reminder, the pKb is the negative decadic logarithm of the Kb, by convention in mol/L. One may read the EC50 as the concentration at which the effect is half-maximal. Consider `COc1cc2nc(N3CCN(C(=O)C4COc5ccccc5O4)[C@H]4CCCC[C@@H]43)nc(N)c2cc1OC` (relative stereo), for which the results for the Ki in experiment [1] and in experiment [8] were 81.3 nM and 26.3 nM, respectively. Also, the IC50 was > 10000 nM in experiment [2], > 10000 nM in experiment [6] and 9750 nM in experiment [7]. Further, the pKb in experiment [3] was determined as 7.14; in experiment [5], 5.88. The EC50 in experiment [4] was 10000 nM.

With `COc1cc2nc(N3CCN(C(=O)C4COc5ccccc5O4)[C@H]4CCCC[C@H]43)nc(N)c2cc1OC` (relative stereo) [CYCLODOXAZOSIN], the Ki is 2.82 nM in experiment [1] and 0.17 nM in experiment [8]. For the same molecule, the EC50 is 1860 nM in experiment [2], > 10000 nM in experiment [4], > 10000 nM in experiment [6] and 1420 nM in experiment [7]. In addition, the IC50 in experiment [2] was found to be 850 nM; in experiment [6], 1460 nM; in experiment [7], 570 nM. Also, the pKb in experiment [3] was 8.3; in experiment [5], 7.21.

Take `COc1cc2nc(N(C)CCCCCCN(C)C(=O)C3COc4ccccc4O3)nc(N)c2cc1OC` (configuration not stated): the inhibitory constant (Ki) in experiment [1] is 1.86 nM; in experiment [8], 1.58 nM. The IC50 came to 8400 nM in experiment [2], 9800 nM in experiment [6] and 4610 nM in experiment [7]. Besides, the pKb in experiment [3] came out at 8.35; in experiment [5], 8.51. Besides, the EC50 in experiment [4] came to 10000 nM.
